Measured values as given in ChEMBL document CHEMBL2346495, “Evaluation of HIV-1 inhibition by stereoisomers and analogues of the sesquiterpenoid hydroquinone peyssonol A” (Bioorg Med Chem Lett, 2013).

Legend:
[1] = system: Human immunodeficiency virus 1; assay: Antiviral activity against recombinant HIV1 expressing Rep-Rluc Sac II infected in human MT2 cells after 5 days by luciferase reporter gene assay; format: functional, organism-based; details: Human immunodeficiency virus 1, MT2, 120 h
Outline: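 MT-2 human lymphocytes infected with recombinant HIV-1 NL-Rluc (Rep-Rluc Sac II) in the presence of compounds; 5-day incubation, then cells processed and virus growth quantified by expressed luciferase. EC50 values averaged from two to four experiments.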

[2] = Therapeutic index, ratio of CC50 for human MT2 cells to EC50 for recombinant HIV1 expressing Rep-Rluc Sac II; format: cell-based; details: read-out: Ratio CC50/EC50
Outline: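 Therapeutic index computed as CC50 (XTT viability of uninfected MT-2 cells, serial dilutions) over EC50 (luciferase output after 5-day infection of MT-2 cells with HIV-1 NL-Rluc in the presence of compounds). Each input is averaged from two to four experiments.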

[3] = Cytotoxicity against human MT2 cells by XTT assay; format: cell-based
Outline: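 Uninfected MT-2 cells, run in parallel with the antiviral screen, exposed to serially diluted compounds; viability read by XTT assay. CC50 averaged from two to four experiments.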

| Structure (SMILES) | EC50 [1] [µM] | selectivity ratio [2] | CC50 [3] [µM] |
| --- | --- | --- | --- |
| O=Cc1cc(O)c(CC2CCCCC2)cc1O | 4 | > 25 | > 100 |
| CC1=CC[C@H]2C(C)(C)[C@@H](Br)CC[C@]2(C)[C@@H]1Cc1cc(O)c(C=O)cc1O | 0.9 | 4 | 4 |
| CC1=C(Cc2cc(O)c(C=O)cc2O)[C@@]2(C)CC[C@H](Br)C(C)(C)[C@@H]2CC1 | 0.8 | 5 | 4 |
| CC1(C)[C@@H](Br)CC[C@@]2(C)[C@H]1CC[C@@](C)(O)[C@H]2CO | 2 | 44 | 90 |
| CC1(C)CCC[C@@]2(C)[C@H]1CC[C@@]1(C)OC(=O)OC[C@@H]21 | 2 | 17 | 30 |
| CC1(C)[C@@H](Cl)CC[C@@]2(C)[C@H]1CC[C@@]1(C)OC(=O)OC[C@@H]21 | 10 | 4 | 40 |
| CC1(C)[C@@H](I)CC[C@@]2(C)[C@H]1CC[C@@]1(C)OC(=O)OC[C@@H]21 | 5 | 6 | 30 |
| Cc1cc(O)c(C=O)cc1O | 10 | 3 | 30 |
| CC(=O)OC[C@H]1[C@@]2(C)CC[C@H](Br)C(C)(C)[C@H]2CC[C@]1(C)O | 40 | > 2 | > 100 |
| CC(=O)OC[C@@H]1[C@@]2(C)CC[C@H](Br)C(C)(C)[C@H]2CC[C@]1(C)O | 20 | 3 | 70 |
| CC(=O)OC[C@@H]1[C@@]2(C)CC[C@H](Br)C(C)(C)[C@@H]2CC[C@@]1(C)O | 10 | 3 | 40 |
| CC(=O)OC[C@H]1[C@@]2(C)CC[C@H](Br)C(C)(C)[C@@H]2CC[C@@]1(C)O | 10 | 8 | 90 |
| CC1(C)[C@H]2CC[C@]3(C)OC(=O)OC[C@H]3[C@@]2(C)CC[C@@H]1Br | 9 | > 11 | > 100 |
| CC1(C)[C@H]2CC[C@]3(C)OC(=O)OC[C@@H]3[C@@]2(C)CC[C@@H]1Br | 7 | 9 | 70 |
| CC1(C)[C@@H](Br)CC[C@]2(C)[C@H]3COC(=O)O[C@]3(C)CC[C@@H]12 | 10 | > 10 | > 100 |
| CC1(C)[C@@H](Br)CC[C@@]2(C)[C@H]1CC[C@@]1(C)OC(=O)OC[C@@H]21 | 4 | 23 | 90 |
| C=C1CC[C@@H]2C(C)(C)[C@@H](Br)CC[C@]2(C)[C@@H]1Cc1cc(O)c(C=O)cc1O | 0.7 | 7 | 5 |
| C=C1CC[C@@H]2C(C)(C)[C@@H](Br)CC[C@]2(C)[C@H]1Cc1cc(O)c(C=O)cc1O | 0.5 | 8 | 4 |
| C=C1CC[C@H]2C(C)(C)[C@@H](Br)CC[C@]2(C)[C@H]1Cc1cc(O)c(C=O)cc1O | 0.5 | 4 | 2 |
| CC1(C)[C@@H](Br)CC[C@@]2(C)[C@H]1CC[C@@]1(C)Oc3cc(C=O)c(O)cc3C[C@@H]21 | 1 | 5 | 5 |
| CC1=CC[C@H]2C(C)(C)[C@@H](Br)CC[C@]2(C)[C@@H]1Cc1cc(O)c(CC(=O)O)cc1O [PEYSSONOIC ACID A] | 50 | > 2 | > 100 |
| C=C1CC[C@H]2C(C)(C)[C@@H](Br)CC[C@]2(C)[C@@H]1Cc1cc(O)c(C=O)cc1O [PEYSSONOL A] | 1 | 4 | 4 |
